Consider seven compounds from ChEMBL document CHEMBL3108779, “Pyrronazols, metabolites from the myxobacteria Nannocystis pusilla and N. exedens, are unusual chlorinated pyrone-oxazole-pyrroles” (J Nat Prod, 2014).

≈ marks a conversion by molar mass, not a printed value. Calls of active or inactive are those of the source. The rule behind the calls is not given here.

The nature of data set [1]: Antifungal activity against Trichosporon oleaginosus DSM 11815 assessed as growth inhibition after 24 to 48 hrs. Format: functional. The note with it: Cutaneotrichosporon oleaginosum. The method, boiled down:
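Yeast pre-grown at 30 °C and 160 rpm for 24−48 h, then adjusted to OD548 0.1. Tested by 1:1 serial dilution in 96-well plates in MYC medium (1.0% glucose, 1.0% phytone peptone, 50 mM HEPES, pH 7.0). MIC was the lowest concentration preventing visible growth.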

The subject of another data set is Wickerhamomyces anomalus. The data set can be described thus: Antifungal activity against Wickerhamomyces anomalus DSM 6766 assessed as growth inhibition after 24 to 48 hrs. Format: functional. A digest of the protocol: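 Yeast grown at 30 °C, 160 rpm for 24−48 h and adjusted to OD548 0.1, then tested by 1:1 serial dilution in MYC medium (1.0% glucose, 1.0% phytone peptone, 50 mM HEPES, pH 7.0) in 96-well plates. MIC taken as the lowest concentration preventing visible growth.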

The next data set relates to Nocardia sp. The data set can be described thus: Antibacterial activity against Nocardia sp. DSM 43069 assessed as growth inhibition after 24 to 48 hrs. Type of data set: functional.
In another data set the test system is Aspergillus fumigatus. The data set can be described thus: Antifungal activity against Aspergillus fumigatus DSM 15966 assessed as growth inhibition after 24 to 48 hrs. Type of data set: functional. The method, boiled down:
(§1)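 Fungi pre-grown at 30 °C and 160 rpm for 24−48 h. Tested by 1:1 serial dilution in 96-well microtiter plates in MYC medium (1.0% glucose, 1.0% phytone peptone, 50 mM HEPES, pH 7.0). MIC was the lowest concentration preventing visible growth.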

The next data set relates to Aspergillus flavus. The data set can be described thus: Antifungal activity against Aspergillus flavus DSM 1959 assessed as growth inhibition after 24 to 48 hrs. Format: functional. A digest of the protocol:
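Fungus grown at 30 °C, 160 rpm for 24−48 h, then tested by 1:1 serial dilution in MYC medium (1.0% glucose, 1.0% phytone peptone, 50 mM HEPES, pH 7.0) in 96-well plates. MIC read as the lowest concentration preventing visible growth.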

Another data set has as its system Mucor hiemalis. The experiment in a line: Antifungal activity against Mucor hiemalis DSM 2656 assessed as growth inhibition after 24 to 48 hrs. Format: functional. A digest of the protocol:
as §1

Data set [2] has as its system Mycolicibacterium diernhoferi. The experiment in a line: Antibacterial activity against Mycobacterium diernhoferi DSM 43542 assessed as growth inhibition after 24 to 48 hrs. Type of data set: functional.
For data set [3], the system named is Chromobacterium violaceum. The experiment in a line: Antibacterial activity against Chromobacterium violaceum DSM 30191 assessed as growth inhibition after 24 to 48 hrs. Type of data set: functional.
The subject of a further data set is Paenibacillus polymyxa. The data set can be described thus: Antibacterial activity against Paenibacillus polymyxa DSM 36 assessed as growth inhibition after 24 to 48 hrs. Format: functional.
Data set [4] in a line: Cytotoxicity against human KB3-1 cells after 5 days by MTT assay. Format: functional. The conditions noted are these: KB 3-1, 120 h, read-out: LD50 (the source's name). A digest of the protocol:
(§2)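 A549, KB-3-1 and mouse fibroblast L929 cells cultured in DMEM plus 10% FBS at 37 °C, 10% CO2. IC50 determined by MTT assay in 96-well microplates; methanol served as negative control.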
For orientation: Tetrazolium assays rely on reduction of a dye to a coloured formazan, in cell work by metabolically active cells.

The subject of another data set is SK-OV-3. The experiment in a line: Cytotoxicity against human SKOV3 cells after 5 days by MTT assay. Format: functional. The note with it: SK-OV-3, 120 h, read-out: LD50 (the source's name). The method, boiled down: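 Human ovarian carcinoma SKOV3 cells maintained in McCoy's medium with 10% FBS, 37 °C, 10% CO2. IC50 obtained from MTT assay in 96-well plates, with methanol as negative control.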

The nature of data set [5]: Cytotoxicity against HUVEC after 5 days by MTT assay. Format: cell-based. The note with it: human, HUVEC cells. The method, boiled down: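 Nontransformed HUVEC kept in EBM-2 with 10% FBS at 37 °C under 10% CO2. MTT read-out in 96-well plates gives the IC50, with methanol as negative control.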
The test system of the next data set is A549. The experiment in a line: Cytotoxicity against human A549 cells after 5 days by MTT assay. Format: functional. The note with it: A549, 120 h, read-out: LD50 (the source's name). The method, boiled down: as §2
Another data set relates to L929. The experiment in a line: Cytotoxicity against mouse L929 cells after 5 days by MTT assay. Type of data set: functional. The note with it: L929, 120 h, read-out: LD50 (the source's name). A digest of the protocol:
as §2

The subject of another data set is Mycobacterium sp. The experiment in a line: Antibacterial activity against Mycobacterium sp. DSM 43270 assessed as growth inhibition after 24 to 48 hrs. Format: functional.

With `OC[C@H]1O[C@H](Oc2cccc3nc4c(O)cccc4nc23)[C@@H](O)[C@@H]1O`, the MIC result (in [1]; in the data set with Wickerhamomyces anomalus; in the data set with Nocardia sp.; in the data set with Aspergillus flavus; in the data set with Mucor hiemalis; in [3]) was “inactive” throughout. Besides, in the data set on Paenibacillus polymyxa, the MIC (commonly the least concentration at which growth counts as inhibited) is “inactive”. For the same compound, the MIC in the data set with Aspergillus fumigatus amounted to 33.3 µg/mL (≈ 96.7 µM); in [2], 66.6 µg/mL (≈ 193 µM).

Consider `Oc1cccc2nc3c(O)cccc3nc12`, for which the MIC result (in data set [1]; in the data set on Aspergillus fumigatus; in the data set with Aspergillus flavus) was “inactive” throughout. Further, the CC50 in data set [4] was 5.81 µM; with SK-OV-3 it was 2.59 µM; in the data set on A549, 5.65 µM; in the data set with L929 it was 11.3 µM. Further, the IC50 (in general, the point on the concentration scale where inhibition reaches its midpoint) at 120 h in [5] is 3.81 µM. The MIC is 33.3 µg/mL (≈ 157 µM) in the data set on Wickerhamomyces anomalus (Hansenula anomala); 33.3 µg/mL (≈ 157 µM) with Nocardia sp.; 33.3 µg/mL (≈ 157 µM) in the data set on Mucor hiemalis; 33.3 µg/mL (≈ 157 µM) in data set [2]; 66.7 µg/mL (≈ 314 µM) in the data set with Mycobacterium sp.; 66.7 µg/mL (≈ 314 µM) in data set [3]. The MIC with Paenibacillus polymyxa turned out to be 66.7 µg/mL (≈ 314 µM).

On to `C[C@@H]1[C@H](O)[C@@H](C)/C=C/C=C/CC/C=C/C=C/C=C/C=C/[C@H](O[C@@H]2O[C@H](C)[C@@H](O)[C@H](N)[C@@H]2O)C[C@@H]2O[C@](O)(C[C@@H](O)[C@H](O)CC[C@@H](O)C[C@@H](O)C[C@@H](O)CC(=O)O[C@H]1C)C[C@H](O)[C@H]2C(=O)O.O`, for which the figures for the minimal inhibitory concentration (MIC) in the data set on Wickerhamomyces anomalus (Hansenula anomala) and with Mucor hiemalis were 0.52 µg/mL and 2.1 µg/mL, respectively.

For `COC1=CC(=O)O[C@H](c2coc(/C(=C/c3ccc(Cl)[nH]3)CO)n2)[C@@H]1C`, the MIC result (in [1]; in the data set with Wickerhamomyces anomalus; in the data set with Nocardia sp.; with Aspergillus fumigatus; in the data set with Aspergillus flavus; in data set [2]) was “inactive” each time. In addition, the MIC entry (in the data set with Mycobacterium sp.; in data set [3]; with Paenibacillus polymyxa) was “inactive” throughout. Also, the CC50 was above 27.4 µM in data set [4], above 27.4 µM in the data set on SK-OV-3, above 27.1 µM in the data set on A549 and above 27.4 µM in the data set with L929. This compound showed an IC50 at 120 h in data set [5] above 27.4 µM. Further, the MIC with Mucor hiemalis was 33.3 µg/mL (≈ 91.3 µM).

Consider `CN[C@@H]1[C@H](O[C@H]2[C@H](O[C@H]3[C@H](O)[C@@H](O)[C@H](N=C(N)N)[C@@H](O)[C@@H]3N=C(N)N)O[C@@H](C)[C@]2(O)C=O)O[C@@H](CO)[C@H](O)[C@H]1O.CN[C@@H]1[C@H](O[C@H]2[C@H](O[C@H]3[C@H](O)[C@@H](O)[C@H](N=C(N)N)[C@@H](O)[C@@H]3N=C(N)N)O[C@@H](C)[C@]2(O)C=O)O[C@@H](CO)[C@H](O)[C@H]1O.O=S(=O)(O)O.O=S(=O)(O)O.O=S(=O)(O)O` [STREPTOMYCIN SULFATE], for which the MIC was 0.1 µg/mL in data set [1]; below 0.52 µg/mL in the data set on Nocardia sp.; below 0.52 µg/mL in [2]; 2.1 µg/mL in the data set with Mycobacterium sp.; 2.1 µg/mL in [3].

For `CN(C)[C@@H]1C(O)=C(C(N)=O)C(=O)[C@@]2(O)C(O)=C3C(=O)c4c(O)cccc4[C@@](C)(O)[C@H]3[C@H](O)[C@@H]12.Cl` [OXYTETRACYCLINE HYDROCHLORIDE], in the data set with Paenibacillus polymyxa, the MIC was determined as 6.7 µg/mL.

For the compound `C[C@@H]1[C@H](O)[C@@H](C)/C=C/C=C/C=C/C=C/C=C/C=C/C=C/[C@H](O[C@@H]2O[C@H](C)[C@@H](O)[C@H](N)[C@@H]2O)C[C@@H]2O[C@](O)(C[C@@H](O)C[C@@H](O)[C@H](O)CC[C@@H](O)C[C@@H](O)CC(=O)O[C@H]1C)C[C@H](O)[C@H]2C(=O)O` [AMPHOTERICIN B], the MIC in the data set on Aspergillus fumigatus is below 0.52 µg/mL; in the data set with Aspergillus flavus it was 1 µg/mL (≈ 1.08 µM).
